# Assay results: ChEMBL document CHEMBL1138845, “Design of non-nucleoside inhibitors of HIV-1 reverse transcriptase with improved drug resistance properties. 2” (J Med Chem, 2004)
# Tests used:
# HeLa [1] = experiment: Inhibitory concentration against human immunodeficiency virus type 1 (with K103N resistant mutation) was determined in HeLa-CD4 MAGI assay; type: functional, cell-based
# In short: (§1)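 Tested against a panel of recombinant, isogenic HIV-1 viruses, wild type and NNRTI-resistant strains carrying engineered single or double RT mutations. The readout was IC50.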
# HeLa [2] = experiment: Inhibitory concentration against human immunodeficiency virus type 1 (with Y188C resistant mutation) was determined in HeLa-CD4 MAGI assay; type: functional, cell-based; in short: as §1
# [3] = tested on: Human immunodeficiency virus 1; experiment: Inhibitory concentration against wild type human immunodeficiency virus type 1 was determined by recombinant virus assay; type: functional, organism-based
# In short: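 Isogenic recombinant HIV-1 carrying wild-type RT, tested in parallel with a panel of NNRTI-resistant RT mutants built on the same background; activity reported as IC50.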
# HeLa [4] = experiment: Inhibitory concentration against human immunodeficiency virus type 1 (with K103N/G190A resistant mutation) was determined in HeLa-CD4 MAGI assay; type: functional, cell-based; in short: as §1
# MT4 [5] = experiment: Ratio of cytotoxic concentration to that of inhibitory concentration as selectivity index was determined by MT-4 assay; type: functional, Homo sapiens
# In short: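 Index is the IC50 in uninfected MT4 cells divided by the antiviral IC50 in MT4 cells infected with wild-type HIV-1 or the nevirapine-resistant strain carrying RT mutation Y181C.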
# HeLa [6] = experiment: Inhibitory concentration against human immunodeficiency virus type 1 (with V108I/Y181C resistant mutation) was determined in HeLa-CD4 MAGI assay; type: functional, cell-based; in short: as §1
# HeLa [7] = experiment: Inhibitory concentration against human immunodeficiency virus type 1 (with G190A resistant mutation) was determined in HeLa-CD4 MAGI assay; type: functional, cell-based; in short: as §1
# HeLa [8] = experiment: Inhibitory concentration against human immunodeficiency virus type 1 (with Y181C resistant mutation) was determined in HeLa-CD4 MAGI assay; type: functional, cell-based; in short: as §1
# HeLa [9] = experiment: Inhibitory concentration against human immunodeficiency virus type 1 (with V106A resistant mutation) was determined in HeLa-CD4 MAGI assay; type: functional, cell-based; in short: as §1
# HeLa [10] = experiment: Inhibitory concentration against human immunodeficiency virus type 1 (with V106A/Y181C resistant mutation) was determined in HeLa-CD4 MAGI assay; type: functional, cell-based; in short: as §1
# HeLa [11] = experiment: Inhibitory concentration against human immunodeficiency virus type 1 (with V108I resistant mutation) was determined in HeLa-CD4 MAGI assay; type: functional, cell-based; in short: as §1
# MT4 [12] = experiment: Inhibitory concentration against nevirapine resistant strain (with Y181C mutation in HIV-1 RT gene) of human immunodeficiency virus type 1 was determined by MT-4 assay; type: functional, cell-based
# HeLa [13] = experiment: Inhibitory concentration against human immunodeficiency virus type 1 (with K103N/V108I resistant mutation) was determined in HeLa-CD4 MAGI assay; type: functional, cell-based; in short: as §1
# HeLa [14] = experiment: Inhibitory concentration against human immunodeficiency virus type 1 (with K103N/Y181C resistant mutation) was determined in HeLa-CD4 MAGI assay; type: functional, cell-based; in short: as §1
# MT4 [15] = experiment: Inhibitory concentration against wild type human immunodeficiency virus type 1 was determined by MT-4 assay; type: functional, cell-based
Structure (SMILES),IC50 (HeLa [1]) [nM],IC50 (HeLa [2]) [nM],IC50 [3] [nM],IC50 (HeLa [4]) [nM],Ratio (MT4 [5]),IC50 (HeLa [6]) [nM],IC50 (HeLa [7]) [nM],IC50 (HeLa [8]) [nM],IC50 (HeLa [9]) [nM],IC50 (HeLa [10]) [nM],IC50 (HeLa [11]) [nM],IC50 (MT4 [12]) [nM],IC50 (HeLa [13]) [nM],IC50 (HeLa [14]) [nM],IC50 (MT4 [15]) [nM]
CCCc1c(O)nc2ccc(F)cc2c1OC1CCCC1,> 2000,42,150,> 2000,>40000,> 2000,370,1800,> 2000,> 2000,350,1300,> 2000,> 2000,150
CCCc1c(O)nc2ccc(Br)cc2c1OC1CCCC1,> 2000,9,49,> 2000,>40000,520,32,> 2000,430,> 2000,120,1700,> 2000,> 2000,120
CCCc1c(O)nc2ccccc2c1OC1CCCC1,> 2000,180,350,> 2000,>40000,> 2000,270,630,> 2000,> 2000,1220,3900,> 2000,> 2000,380
CCCc1c(O)nc2ccc(Cl)cc2c1OC1CCCC1,> 2000,31,60,> 2000,>40000,670,25,> 2000,270,> 2000,200,1700,> 2000,> 2000,96
CCc1c(O)nc2ccc(Cl)cc2c1OC1CCCC1,> 2000,54,72,640,>40000,780,12,6,> 2000,~1000,260,1020,> 2000,> 2000,78
CC(C)c1c(OC#CC2CC2)c2cc(F)ccc2[nH]c1=O,400,23,10,100,16000,11,5,15,150,220,26,25,720,620,
CCCc1c(O)nc2ccc(F)c([N+](=O)[O-])c2c1OCC1CCC1,> 2000,250,1100,> 2000,>8000,> 2000,540,> 2000,> 2000,1000,~1000,1800,> 2000,> 2000,1200
CC(C)Nc1cccnc1N1CCN(C(=O)c2cc3cc(NS(C)(=O)=O)ccc3[nH]2)CC1 [DELAVIRDINE],2650,124,159,8000,,10000,35,,870,10000,97,,3400,1250,
O=C1Nc2ccc(Cl)cc2[C@@](C#CC2CC2)(C(F)(F)F)O1 [EFAVIRENZ],23,1,,552,,3,7,2,1,3,,,,43,
Cc1ccnc2c1NC(=O)c1cccnc1N2C1CC1 [NEVIRAPINE],,,89,,,> 10000,> 10000,> 10000,~10000,> 10000,,,,> 50000,
